Source: ChEMBL document CHEMBL4041513, “In silico identification, design and synthesis of novel piperazine-based antiviral agents targeting the hepatitis C virus helicase” (Eur J Med Chem, 2017)

Experiments:
Hepatitis C virus = assay: Antiviral activity against HCV genotype 1b infected in human HuH5.2 cells with persistent I389luc-ubi-neo/NS3-3'/5.1 replicon after 72 hrs by luciferase reporter gene assay; type: functional, cell-based, Hepacivirus hominis; conditions: Huh-5-2, 72 h
How it was run: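 Huh 5-2 cells carrying the genotype 1b I389luc-ubi-neo/NS3-3'/5.1 replicon were seeded at 6 500 cells/well in Geneticin-free DMEM/10% FCS and left overnight. Compounds from DMSO stocks were added in a four-step 1-to-5 series for the first screen or an eight-step 1-to-2 series for dose-response curves, then 72 h at 37 °C. Luciferase luminescence after lysis, as % of untreated controls, gave EC50; mean of ≥2 experiments.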

[1] = Cytotoxicity against human HuH5.2 cells assessed as reduction in cell viability after 72 hrs by MTS assay; type: cell-based, Huh-5-2
How it was run: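 Huh 5-2 cells carrying the genotype 1b I389luc-ubi-neo/NS3-3'/5.1 replicon were seeded at 6 500 cells/well in medium without Geneticin one day ahead. Compounds (DMSO stock) were added as 1:5 four-step or 1:2 eight-step dilutions for 72 h at 37 °C.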

[2] = Selectivity index, ratio of CC50 for human HuH5.2 cells to EC50 for HCV genotype 1b infected in human HuH5.2 cells with persistent I389luc-ubi-neo/NS3-3'/5.1 replicon

COc1ccc(S(=O)(=O)NCCN2CCN(CCNS(=O)(=O)c3ccc(OC)c(OC)c3)CC2)cc1OC
EC50 (Hepatitis C virus): 85.8 µM
EC90 (Hepatitis C virus): > 87.3 µM
CC50 at 72 h [1]: > 87.3 µM
Ratio CC50/EC50 [2]: >1

O=S(=O)(NCCCN1CCN(CCCNS(=O)(=O)c2ccc(-c3ccccc3)cc2)CC1)c1ccc(Cl)cc1
EC50 (Hepatitis C virus): 2.12 µM
CC50 at 72 h [1]: 4.43 µM
Ratio CC50/EC50 [2]: 2.1

Cc1ccc(S(=O)(=O)NCCCN2CCN(CCCNS(=O)(=O)c3ccc(C)cc3)CC2)cc1
EC50 (Hepatitis C virus): 19.2 µM
CC50 at 72 h [1]: > 197 µM
Ratio CC50/EC50 [2]: >10.3

O=S(=O)(NCCCN1CCN(CCCNS(=O)(=O)c2ccccc2)CC1)c1ccccc1
EC50 (Hepatitis C virus): 58.3 µM
CC50 at 72 h [1]: > 104 µM
Ratio CC50/EC50 [2]: >1.8

O=S(=O)(NCCCN1CCN(CCCNS(=O)(=O)c2cccs2)CC1)c1cccs1
EC50 (Hepatitis C virus): 62 µM
EC90 (Hepatitis C virus): 156 µM
CC50 at 72 h [1]: > 203 µM
Ratio CC50/EC50 [2]: >3.3

O=S(=O)(NCCCN1CCN(CCCNS(=O)(=O)c2ccc(Cl)cc2)CC1)c1ccccc1
EC50 (Hepatitis C virus): 19.9 µM
EC90 (Hepatitis C virus): > 64 µM
CC50 at 72 h [1]: 81.5 µM
Ratio CC50/EC50 [2]: 4.1

O=C1N/C(=N/N=C/c2ccccc2O)SC1Cc1ccc(Br)cc1 (centres undefined)
EC50 (Hepatitis C virus): 10.4 µM
CC50 at 72 h [1]: 15.7 µM
Ratio CC50/EC50 [2]: 1.5

O=C(CCNS(=O)(=O)c1ccccc1)N1CCN(CCCNS(=O)(=O)c2ccccc2)CC1
EC50 (Hepatitis C virus): > 202 µM
EC90 (Hepatitis C virus): > 202 µM
CC50 at 72 h [1]: > 202 µM

CC(C)(C)c1ccc(C(=O)Oc2ccc3c(-c4ccccc4C(=O)O)c4ccc(=O)cc-4oc3c2)cc1
EC50 (Hepatitis C virus): > 102 µM
EC90 (Hepatitis C virus): > 102 µM
CC50 at 72 h [1]: > 102 µM

O=C(CCNS(=O)(=O)c1ccc2ccccc2c1)N1CCN(C(=O)CCNS(=O)(=O)c2ccc3ccccc3c2)CC1
EC50 (Hepatitis C virus): 12 µM
CC50 at 72 h [1]: 40.8 µM
Ratio CC50/EC50 [2]: 3.4

O=S(=O)(NCCCN1CCN(CCNS(=O)(=O)c2ccccc2)CC1)c1ccccc1
EC50 (Hepatitis C virus): 69.2 µM
EC90 (Hepatitis C virus): 212 µM
CC50 at 72 h [1]: > 214 µM
Ratio CC50/EC50 [2]: >3.1

Cc1ccc(S(=O)(=O)NCCCN2CCN(CCCNS(=O)(=O)c3ccc(-c4ccccc4)cc3)CC2)cc1
EC50 (Hepatitis C virus): 1.98 µM
CC50 at 72 h [1]: 6.55 µM
Ratio CC50/EC50 [2]: 3.3

O=S(=O)(NCCCN1CCN(CCNS(=O)(=O)c2ccc(Cl)cc2)CC1)c1ccc(Cl)cc1
EC50 (Hepatitis C virus): 6.59 µM
CC50 at 72 h [1]: 32.3 µM
Ratio CC50/EC50 [2]: 4.9

Cc1ccc(S(=O)(=O)NCCN2CCN(CCNS(=O)(=O)c3ccc(C)cc3)CC2)cc1
EC50 (Hepatitis C virus): > 104 µM
EC90 (Hepatitis C virus): > 104 µM
CC50 at 72 h [1]: > 104 µM

CC(=O)c1ccc(NC(=O)CSc2nnc(NC(=O)CCc3ccccc3)s2)cc1
EC50 (Hepatitis C virus): > 113 µM
EC90 (Hepatitis C virus): > 113 µM
CC50 at 72 h [1]: > 113 µM

O=S(=O)(NCCCN1CCN(CCCNS(=O)(=O)c2ccc(C(F)(F)F)cc2)CC1)c1ccccc1
EC50 (Hepatitis C virus): 12.1 µM
CC50 at 72 h [1]: 70.8 µM
Ratio CC50/EC50 [2]: 5.8

COc1ccc(S(=O)(=O)NCCN2CCN(CCNS(=O)(=O)c3ccc(OC)cc3)CC2)cc1
EC50 (Hepatitis C virus): > 97.5 µM
EC90 (Hepatitis C virus): > 97.5 µM
CC50 at 72 h [1]: > 97.5 µM

O=S(=O)(NCCCN1CCN(CCCNS(=O)(=O)c2ccc(C(F)(F)F)cc2)CC1)c1ccc(Cl)cc1
EC50 (Hepatitis C virus): 10.1 µM
EC90 (Hepatitis C virus): 33.5 µM
CC50 at 72 h [1]: 63.7 µM
Ratio CC50/EC50 [2]: 6.3

O=C1NC(=O)/C(=C\c2ccc(-c3ccc(Cl)cc3Cl)o2)S1
EC50 (Hepatitis C virus): 13.2 µM
CC50 at 72 h [1]: 33.4 µM
Ratio CC50/EC50 [2]: 2.5

O=[N+]([O-])c1ccc(S(=O)(=O)NCCN2CCN(CCNS(=O)(=O)c3ccc([N+](=O)[O-])cc3)CC2)cc1
EC50 (Hepatitis C virus): 17.4 µM
CC50 at 72 h [1]: > 184 µM
Ratio CC50/EC50 [2]: >10.6

O=c1nc2n(-c3cccc(Br)c3)c3ccccc3cc-2c(=O)[nH]1
EC50 (Hepatitis C virus): 81.7 µM
CC50 at 72 h [1]: > 136 µM
Ratio CC50/EC50 [2]: >1.6

COc1ccc(S(=O)(=O)NCCCN2CCN(CCCNS(=O)(=O)c3ccc(OC)c(OC)c3)CC2)cc1OC
EC50 (Hepatitis C virus): 82 µM
EC90 (Hepatitis C virus): > 166 µM
CC50 at 72 h [1]: > 166 µM
Ratio CC50/EC50 [2]: >2

COc1ccc(S(=O)(=O)NCCCN2CCN(CCCNS(=O)(=O)c3ccc(OC)cc3)CC2)cc1
EC50 (Hepatitis C virus): > 92.5 µM
EC90 (Hepatitis C virus): > 92.5 µM
CC50 at 72 h [1]: > 92.5 µM

O=S(=O)(NCCCN1CCN(CCCNS(=O)(=O)c2cccc(Cl)c2)CC1)c1cccc(Cl)c1
EC50 (Hepatitis C virus): 76.9 µM
EC90 (Hepatitis C virus): 173 µM
CC50 at 72 h [1]: > 182 µM
Ratio CC50/EC50 [2]: >2.4

COc1ccc(OC)c(S(=O)(=O)NCCN2CCN(CCNS(=O)(=O)c3cc(OC)ccc3OC)CC2)c1
EC50 (Hepatitis C virus): > 87.3 µM
CC50 at 72 h [1]: > 87.3 µM

COc1ccc(OC)c(S(=O)(=O)NCCC(=O)N2CCN(C(=O)CCNS(=O)(=O)c3cc(OC)ccc3OC)CC2)c1
EC50 (Hepatitis C virus): > 79.5 µM
CC50 at 72 h [1]: > 79.5 µM

Cc1ccc(C(=O)C2=C(O)C(=O)N(Cc3ccco3)C2c2cccc(Cl)c2)o1 (centres undefined)
EC50 (Hepatitis C virus): 30.6 µM
CC50 at 72 h [1]: > 126 µM
Ratio CC50/EC50 [2]: >4.1

O=S(=O)(NCCN1CCN(CCNS(=O)(=O)c2ccccc2)CC1)c1ccccc1
EC50 (Hepatitis C virus): > 110 µM
CC50 at 72 h [1]: > 110 µM

COc1ccc(C(=O)C2=C(O)C(=O)N(c3cnoc3C)C2c2ccc(C(C)(C)C)cc2)cc1OC (centres undefined)
EC50 (Hepatitis C virus): 57.2 µM
CC50 at 72 h [1]: > 105 µM
Ratio CC50/EC50 [2]: >1.8

Cc1ccc(S(=O)(=O)NCCCN2CCN(C(=O)CCNS(=O)(=O)c3ccc(C)cc3)CC2)cc1
EC50 (Hepatitis C virus): 64.3 µM
EC90 (Hepatitis C virus): 173 µM
CC50 at 72 h [1]: > 191 µM
Ratio CC50/EC50 [2]: >3

Cc1ccc2nc(N3C(=O)C(O)=C(C(=O)c4cc5ccccc5o4)C3c3cccc(O)c3)sc2c1 (centres undefined)
EC50 (Hepatitis C virus): 35.8 µM
CC50 at 72 h [1]: > 104 µM
Ratio CC50/EC50 [2]: >2.8

CC(CC(=O)O)CC(=O)Nc1cccnc1 (centres undefined)
EC50 (Hepatitis C virus): > 225 µM
EC90 (Hepatitis C virus): > 225 µM
CC50 at 72 h [1]: > 225 µM

COc1ccc(S(=O)(=O)NCCC(=O)N2CCN(C(=O)CCNS(=O)(=O)c3ccc(OC)c(OC)c3)CC2)cc1OC
EC50 (Hepatitis C virus): > 159 µM
EC90 (Hepatitis C virus): > 159 µM
CC50 at 72 h [1]: > 159 µM

Cc1ccc(S(=O)(=O)NCCCN2CCN(CCCNS(=O)(=O)c3ccc(Cl)cc3)CC2)cc1
EC50 (Hepatitis C virus): 9.93 µM
EC90 (Hepatitis C virus): 36 µM
CC50 at 72 h [1]: 48.8 µM
Ratio CC50/EC50 [2]: 4.9

O=[N+]([O-])c1ccc(S(=O)(=O)NCCCN2CCN(CCCNS(=O)(=O)c3ccc([N+](=O)[O-])cc3)CC2)cc1
EC50 (Hepatitis C virus): 18.1 µM
EC90 (Hepatitis C virus): 61.1 µM
CC50 at 72 h [1]: 77.4 µM
Ratio CC50/EC50 [2]: 4.4

Cc1ccc(S(=O)(=O)NCCCN2CCN(CCCNS(=O)(=O)c3ccccc3)CC2)cc1
EC50 (Hepatitis C virus): 26.3 µM
CC50 at 72 h [1]: 138 µM
Ratio CC50/EC50 [2]: 5.3

CC(C)Oc1ccc(/C=N/N=C2/NC(=O)C(CC(=O)O)S2)cc1 (centres undefined)
EC50 (Hepatitis C virus): 127 µM
CC50 at 72 h [1]: > 149 µM
Ratio CC50/EC50 [2]: >1.1

Cc1ccc(S(=O)(=O)NCCCN2CCN(CCCNS(=O)(=O)c3ccc(C(C)(C)C)cc3)CC2)cc1
EC50 (Hepatitis C virus): 3.5 µM
EC90 (Hepatitis C virus): 9.44 µM
CC50 at 72 h [1]: 14.6 µM
Ratio CC50/EC50 [2]: 4.2

O=S(=O)(NCCCN1CCN(CCCNS(=O)(=O)c2ccccc2Cl)CC1)c1ccccc1Cl
CC50 at 72 h [1]: > 182 µM

COc1ccc(OC)c(S(=O)(=O)NCCCN2CCN(CCCNS(=O)(=O)c3cc(OC)ccc3OC)CC2)c1
EC50 (Hepatitis C virus): > 83.2 µM
EC90 (Hepatitis C virus): > 83.2 µM
CC50 at 72 h [1]: > 83.2 µM

COc1ccc(S(=O)(=O)NCCC(=O)N2CCN(C(=O)CCNS(=O)(=O)c3ccc(OC)cc3)CC2)cc1
CC50 at 72 h [1]: > 87.9 µM

O=S(=O)(NCCCN1CCN(CCCNS(=O)(=O)c2cccnc2)CC1)c1cccnc1
EC50 (Hepatitis C virus): > 207 µM
EC90 (Hepatitis C virus): > 207 µM
CC50 at 72 h [1]: > 207 µM

CCC[C@H](NC(=O)[C@@H]1[C@H]2CCC[C@H]2CN1C(=O)[C@@H](NC(=O)[C@@H](NC(=O)c1cnccn1)C1CCCCC1)C(C)(C)C)C(=O)C(=O)NC1CC1
Ratio CC50/EC50 [2]: 58.8

O=C(NCCCN1CCN(CCCNC(=O)c2ccc(Cl)cc2)CC1)c1ccc(Cl)cc1
EC50 (Hepatitis C virus): > 209 µM
EC90 (Hepatitis C virus): > 209 µM
CC50 at 72 h [1]: > 209 µM
